From ChEMBL document CHEMBL1134957, “Synthesis and SAR of 4-carboxy-2-azetidinone mechanism-based tryptase inhibitors” (Bioorg Med Chem Lett, 2002)

Assays:
Homo sapiens [1] = species on record: Homo sapiens; experiment: Selectivity for human tryptase compared to human thrombin.
Homo sapiens [2] = species on record: Homo sapiens; experiment: Selectivity for human tryptase compared to human urokinase plasminogen activator.
Homo sapiens [3] = species on record: Homo sapiens; experiment: Selectivity for human tryptase compared to human tissue plasminogen activator tissue.
Tryptase = Tryptase (Homo sapiens, UniProt Q9BZJ3+Q15661+Q9NRR2); experiment: In vitro inhibition of human tryptase.
Homo sapiens [4] = species on record: Homo sapiens; experiment: Selectivity for human tryptase compared to human plasmin.
[5] = Aqueous Stability (half-life period) at pH 7 and 37 degrees; type: ADME; conditions: aqueous solution
In short: (§1)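 Compound half-life, reported in hours, was measured by incubation in aqueous buffer at 37 °C, run separately at pH 7 and pH 9.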

[6] = Aqueous Stability (half-life period) at pH 9 and 37 degrees; type: ADME; conditions: aqueous solution; in short: as §1
Homo sapiens [7] = species on record: Homo sapiens; experiment: Selectivity for human tryptase compared to human trypsin.
Cavia porcellus [8] = experiment: Effect (decrease in dynamic lung compliance) on pulmonary mechanics of ovalbumin-sensitized guinea pigs following allergen induced bronchoconstriction upon intratracheal dosage of 75 ug/kg 10 min prior to ovalbumin challenge; type: functional
In short: (§2)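 Guinea pigs were sensitized by ip ovalbumin with aluminum hydroxide on days 0 and 14, plus cyclophosphamide (30 mg/kg) on day 12, and used between days 35 and 65. Under Na-pentobarbital anesthesia they were mechanically ventilated, with intratracheal flow and pressure recorded in real time. Ten min before iv ovalbumin challenge, compound was given as an intratracheal aerosol spray. Rlung and Cdyn were recorded as % change (n=9).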

Cavia porcellus [9] = experiment: Effect (increase in lung resistance (Rlung)) on pulmonary mechanics of ovalbumin-sensitized guinea pigs following allergen induced bronchoconstriction upon intratracheal dosage of 75 ug/kg 10 min prior to ovalbumin challenge; type: functional; in short: as §2
Cavia porcellus [10] = species on record: Cavia porcellus; experiment: Effect (decrease in dynamic lung compliance) on pulmonary mechanics of ovalbumin-sensitized guinea pigs following allergen induced bronchoconstriction; type: functional; in short: as §2
Cavia porcellus [11] = species on record: Cavia porcellus; experiment: Dose required for the inhibition of the cellular inflammatory response in ovalbumin-sensitized guinea pigs was evaluated by the reduction in cell count by 70-80%; type: functional
In short: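 Ovalbumin-sensitized guinea pigs were given saline or compound as an intratracheal spray at two dose levels (75 or 225 per kg), and the tracheal incision was closed. Ovalbumin was injected into the jugular vein about 6 min after dosing, and the animals recovered from anesthesia. Bronchoalveolar lavage cell counts and protein were measured 24 h later. Controls were sham-operated animals without ovalbumin challenge.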

Cavia porcellus [12] = species on record: Cavia porcellus; experiment: Effect (increase in lung resistance (Rlung)) on pulmonary mechanics of ovalbumin-sensitized guinea pigs following allergen induced bronchoconstriction; type: functional; in short: as §2
Homo sapiens [13] = species on record: Homo sapiens; experiment: Ratio of inhibitiroy activities against human tryptase and human plasminogen activator urokinase microPa

Structure (SMILES)	Selectivity ratio (Homo sapiens [1])	Selectivity ratio (Homo sapiens [2])	Selectivity ratio (Homo sapiens [3])	IC50 (Tryptase)	Selectivity ratio (Homo sapiens [4])	half-life [5]	half-life [6]	Selectivity ratio (Homo sapiens [7])	Selectivity ratio (Homo sapiens [13])	Cdyn (Cavia porcellus [8])	Rlung (Cavia porcellus [9])	Cdyn (Cavia porcellus [10])	Dose (Cavia porcellus [11])	Rlung (Cavia porcellus [12])
N=C(N)NCCC[C@H]1C(=O)N(S(=O)(=O)c2ccc(-c3ccccc3)cc2)[C@@H]1C(=O)O	7	44	4370	1 nM	47	636 min	< 6 min	1						
N=C(N)NCCC[C@H]1C(=O)N(C(=O)c2cccs2)[C@@H]1C(=O)O	190	5	109	1 nM	12	522 min	< 6 min	3						
CC(C)(C)OC(=O)N1CCN(C(=O)N2C(=O)[C@H](CCCN=C(N)N)[C@H]2C(N)=O)CC1 (single isomer, unassigned)	105	82	8300	0.4 nM	227	2520 min	18 min	6						
CC(C)(C)OC(=O)N1CCN(C(=O)N2C(=O)[C@H](CCCN=C(N)N)[C@H]2C(=O)N2CCCCC2)CC1	155	246	4430	3 nM	205	> 2880 min	48 min	1						
N=C(N)NCCC[C@H]1C(=O)N(C(=O)N2CCN(C(=O)OCCc3ccccc3)CC2)[C@@H]1C(=O)O	3320	926	14200	0.7 nM	302	> 2880 min	420 min	8						
N=C(N)NCCC[C@H]1C(=O)N(C(=O)Nc2ccccc2)[C@@H]1C(=O)O (stereo in doubt) [listing 1 of 2 here]				5380 nM										
N=C(N)NCCC[C@H]1C(=O)N(C(=O)c2ccc(-c3ccccc3)cc2)[C@@H]1C(=O)O	65	3270	1610	1 nM	8	666 min	< 6 min	2						
N=C(N)NCCC[C@H]1C(=O)N(C(=O)N2CCN(C(=O)c3ccccc3)CC2)[C@@H]1C(=O)O	286	142	> 2000	5.2 nM	332	> 2880 min	234 min	1						
CNC(=O)[C@@H]1[C@@H](CCCN=C(N)N)C(=O)N1C(=O)N1CCN(C(=O)OC(C)(C)C)CC1	177	75	6800	0.7 nM	172	1910 min	18 min	3						
N=C(N)NCCC[C@H]1C(=O)N(C(=O)NC2CCCCC2)[C@@H]1C(=O)O						> 2880 min	546 min							

Second part, led by results:

Selectivity ratio (Homo sapiens [1])	Selectivity ratio (Homo sapiens [2])	Selectivity ratio (Homo sapiens [3])	IC50 (Tryptase)	Selectivity ratio (Homo sapiens [4])	half-life [5]	half-life [6]	Selectivity ratio (Homo sapiens [7])	Selectivity ratio (Homo sapiens [13])	Structure (SMILES)	Cdyn (Cavia porcellus [8])	Rlung (Cavia porcellus [9])	Cdyn (Cavia porcellus [10])	Dose (Cavia porcellus [11])	Rlung (Cavia porcellus [12])
465	16	465	71 nM	45	> 2880 min	408 min	2		N=C(N)NCCC[C@H]1C(=O)N(C(=O)NCc2ccccc2)[C@@H]1C(=O)O					
			6 nM		> 2880 min	132 min			N=C(N)NCCC[C@H]1C(=O)N(C(=O)Nc2ccccc2)[C@@H]1C(=O)O (stereo in doubt; 8a) [listing 1 of 2 here]					
> 1500	154	> 1500	7 nM	232	> 2880 min	150 min	3		CC(C)(C)C(=O)N1CCN(C(=O)N2C(=O)[C@H](CCCN=C(N)N)[C@H]2C(=O)O)CC1					
> 1000	8	> 1000	11 nM	314	> 2880 min	390 min	1.5		CC(C)(C)CC(=O)N1CCN(C(=O)N2C(=O)[C@H](CCCN=C(N)N)[C@H]2C(=O)O)CC1					
142	3	128	9 nM	17			1		N=C(N)NCCC[C@H]1C(=O)N(C(=O)c2ccccc2)[C@@H]1C(=O)O					
> 6600	520	> 6600	5 nM	227	> 2880 min	384 min	3		CCN(CC)C(=O)N1CCN(C(=O)N2C(=O)[C@H](CCCN=C(N)N)[C@H]2C(=O)O)CC1					
556	43	> 2500	13 nM	147	> 2880 min	102 min	14		N=C(N)NCCC[C@H]1C(=O)N(C(=O)N2CCN(S(=O)(=O)c3ccccc3)CC2)[C@@H]1C(=O)O					
		> 6		> 6			0.3		N=C(N)NCCC[C@H]1C(=O)N(C(=O)Nc2ccccc2)[C@@H]1C(=O)O (stereo in doubt) [listing 2 of 2 here]					
2620	135	> 8250	4 nM	430	> 2880 min	480 min	18		CC(C)(C)NC(=O)N1CCN(C(=O)N2C(=O)[C@H](CCCN=C(N)N)[C@H]2C(=O)O)CC1	-43 % delta	89 % delta	-69 % delta	225 µg/kg	421 % delta
683		> 1200	9 nM	210	> 2880 min	336 min	2	70	COC(=O)N1CCN(C(=O)N2C(=O)[C@H](CCCN=C(N)N)[C@H]2C(=O)O)CC1					
> 8250	218	> 8250	4 nM	295	> 2880 min	372 min	8		CC(C)(C)OC(=O)N1CCN(C(=O)N2C(=O)[C@H](CCCN=C(N)N)[C@H]2C(=O)O)CC1					
1550	3	117		52			1		N=C(N)NCCC[C@H]1C(=O)N(C(=O)Nc2ccccc2)[C@@H]1C(=O)O (stereo in doubt; 8a) [listing 2 of 2 here]					
			992 nM						N=C(N)NCCC[C@H]1C(=O)N(C(=O)Nc2ccccc2)[C@@H]1C(=O)O (relative stereo)					
